The list is not random: actives were taken first. Their share in the collection is about 2.3%.
NR2E3 ag-1: agonists of human nuclear receptor NR2E3; Q9Y5X4; GST-NR2E3/biotin-RetCOR TR-FRET, 1536-well; inhibition of corepressor binding, % at 4.78 µM; 0.12% of 320,000 active; AID 2300;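 active means percent inhibition above the cutoff of mean plus 3 SD of all tested compounds, set per screening campaign, cut at about 20% in these data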;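 further: 0% = DMSO wells and 100% = biotin wells as full block of FRET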
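Material: NR2E3–RetCOR corepressor complex | Quantity: 1.35 nM GST-tagged NR2E3 final | Schedule: 5 h at 4 °C | Replication: Singlicate compound wells | Reagent: RetCOR corepressor, biotinylated, 7 nM | Controls: Biotin wells as high control, 0.6% DMSO wells as low control | Signal: TR-FRET, Eu(K)-anti-GST donor, streptavidin-D2 acceptor, ex 340, em 617/671 nm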
NR2F2 inh: NR2F2 (human) inhibition, primary screen. P24468. HEK293T NGFI-A luciferase reporter, luminescence. inhibition, % at 8.6 µM. 0.7% of 370,000 active;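 active means inhibition above a per-plate cutoff, mean inhibition of test wells between control levels plus 3 SD, cut at about 38% in these data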;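 further: cells cotransfected with COUP-TFII expression vector driving the NGFI-A reporter; 0% = median of COUP-TF2 test wells and 100% = reporter-only cells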
CHT inh: human CHT choline transport inhibition. Q9GZV3. CHT-expressing cells, membrane potential dye, choline response; active compounds read low. B-score at 10 µM. 0.86% of 310,000 active. AID 488975;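 active means B-score over 3 SD under the library average, and starting fluorescence ratio not unusually high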;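 further: choline stimulus applied at its EC90 after an EC20 pre-addition; B-score computed on integrated fluorescence ratio after choline addition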
Target sequence (Q9GZV3 whole entry, looked up): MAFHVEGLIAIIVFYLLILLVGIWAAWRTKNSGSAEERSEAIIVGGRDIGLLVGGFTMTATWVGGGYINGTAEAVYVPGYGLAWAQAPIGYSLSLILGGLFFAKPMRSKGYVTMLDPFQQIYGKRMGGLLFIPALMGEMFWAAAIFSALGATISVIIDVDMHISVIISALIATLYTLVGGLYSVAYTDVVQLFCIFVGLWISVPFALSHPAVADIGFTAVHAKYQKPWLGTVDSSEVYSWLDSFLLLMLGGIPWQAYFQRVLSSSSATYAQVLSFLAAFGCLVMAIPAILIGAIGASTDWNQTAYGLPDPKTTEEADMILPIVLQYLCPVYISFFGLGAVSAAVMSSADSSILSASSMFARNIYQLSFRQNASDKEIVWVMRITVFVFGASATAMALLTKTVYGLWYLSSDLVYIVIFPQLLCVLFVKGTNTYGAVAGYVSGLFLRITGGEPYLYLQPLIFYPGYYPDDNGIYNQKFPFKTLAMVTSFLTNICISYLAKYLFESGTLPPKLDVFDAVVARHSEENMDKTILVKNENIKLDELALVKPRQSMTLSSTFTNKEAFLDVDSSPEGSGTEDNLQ
NR2E3 ag-2: activates human NR2E3 receptor | 0.35% of 360,000 active | inhibition of corepressor binding, % at 3.98 µM | AID 602229 | Q9Y5X4 | CHO-S Gal4-NCOR/VP16-NR2E3 two-hybrid, luciferase;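 active means inhibition above the mean of all tested compounds plus 3 SD, cut at about 70% in these data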;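 further: 0% = DMSO with NR2E3 transfected cells and 100% = cells lacking NR2E3 construct; higher means lower luciferase signal from less NR2E3 corepressor binding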
GalR3 antag: blocks the human galanin receptor 3; O60755; inhibition, % at 3 µM; AID 651719; HEK293 GalR3-CNG cAMP membrane potential fluorescence; galR3 body fused to GalR1 C-terminus; 0.44% of 360,000 active;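 active means inhibition above the screen-wide average plus 3 SD, cut at about 13% in these data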;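 further: forskolin and galanin both at EC90 stimulate the cells; cAMP rise reported by CNG channel membrane potential dye signal; 0% = forskolin plus galanin with DMSO and 100% = forskolin alone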
CHT allo act: allosterically activates the human high affinity choline transporter; Q9GZV3; CHT-expressing cells, membrane potential dye, choline EC20; active compounds read high; LV-AA mutant CHT in HEK293 cells; B-score at 10 µM; 0.49% of 310,000 active; AID 488977;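 active means initial fluorescence not abnormally high and integrated response B-score, plate-corrected, over 3 SD above library mean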
GalR3 conf: GalR3 (human) antagonism, confirmation; shares compounds with GalR3 antag; HEK293 GalR3 CNG cAMP biosensor, membrane potential fluorescence; galR3 fused to GalR1 carboxy tail; challenged with forskolin and galanin at EC90; inhibition, % at 3 µM; 59% of 1,600 active;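 active means inhibition above the primary screen's cutoff, the mean inhibition of all screened compounds plus 3 SD, cut at about 13% in these data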;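 further: 0% = forskolin plus galanin and 100% = forskolin alone with DMSO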
CNG parental: acts as nonspecific agonist in parental HEK-CNG cells | 10% of 1,600 active | activation, % at 3 µM | HEK293-CNG parental cells, cAMP membrane potential fluorescence; normalised: DMSO wells 0%, forskolin wells 100% | AID 652268 | shares compounds with GalR3 antag; in the data active means activation above about 1.3%
VP16 Luc counter: VP16 inhibition counter-screen for COUP-TFII; shares compounds with NR2F2 inh; HEK293 Gal4-VP16 luciferase reporter, luminescence; inhibition, % at 8.5 µM; 25% of 2,500 active; in the data active means inhibition above about 13%
NR2F2 inh conf: COUP-TFII (NR2F2) inhibition, confirmation assay | shares compounds with NR2F2 inh | HEK293 NGFI-A luciferase reporter, luminescence | inhibition, % at 8.5 µM | 45% of 2,500 active;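 active means mean inhibition over three repeats above a set limit taken from the earlier primary screen, cut at about 38% in these data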;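 further: 100% = cells given the luciferase reporter alone without the COUP-TF2 vector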
An asterisk follows results filed as active; i = inactive; . = no result given.

SMILES	NR2E3 ag-1	NR2F2 inh	CHT inh	NR2E3 ag-2	GalR3 antag	CHT allo act	GalR3 conf	CNG parental	VP16 Luc counter	NR2F2 inh conf
COC(=O)C[C@H]1CC[C@H]2[C@H](COc3ccc(NS(=O)(=O)c4ccccc4C)cc3C(=O)N2C)O1	.	16	.	.	.	.	.	.	.	.
COc1ccc(OC)c(CCNC(=O)C(C)n2nc(C)c3c(C)n(-c4ccc(C)cc4)nc3c2=O)c1 (stereo not given)	1	73*	i	39	50*	i	91*	0	18*	73*
COc1cccc(N2CCN(c3ncnc4c3cnn4-c3ccc(C)cc3C)CC2)c1	3	97*	i	43	67*	i	97*	0	27*	91*
O=S(=O)(c1ccc2c(c1)OCCO2)N1CCN(c2ncnc3sccc23)CC1	-2	70*	i	87*	100*	i	111*	0	3	53*
C=CCN(c1ccccc1)S(=O)(=O)c1cccc(C(=O)NC2CCN(Cc3ccccc3)CC2)c1	1	58*	i	10	89*	i	62*	1.4*	3	44*
O=C(NC1CCCCN(Cc2cccc(Cl)c2)C1=O)c1cccc(C(F)(F)F)c1 (stereo not given)	.	1	.	.	.	.	.	.	.	.
COC(=O)c1ccc(S(=O)(=O)N2CCC(NC(=O)CCC3CCCC3)CC2)cc1	.	-5	.	.	.	.	.	.	.	.
COc1ccc(C(=O)C2(C(=O)Nc3cc(C)cc(C)c3)CC(c3ccccc3C(F)(F)F)=NO2)cc1 (stereo not given)	.	-14	.	.	.	.	.	.	.	.
O=C(O)c1cccc(NS(=O)(=O)c2ccc(C3CCCCC3)cc2)c1	6	.	i	-26	.	i	.	.	.	.
C=CCNC(=O)C1CC1(c1cccc(C)c1)c1cccc(C)c1 (stereo not given)	3	-3	i	-19	-1	i	.	.	.	.
O=C(Nc1ccncc1)c1ccc(Cl)c(S(=O)(=O)N2CCc3ccccc32)c1	3	73*	i	-9	40*	i	61*	0	2	60*
COCCN(Cc1cccs1)S(=O)(=O)c1ccc(-c2ccc(=O)[nH]n2)s1	0	-2	i	-58	26*	i	28*	0	.	.
COc1ccccc1NS(=O)(=O)c1ccc(C)c(C(=O)NC2CCN(Cc3ccccc3)CC2)c1	.	47*	.	-10	33*	.	81*	0	2	29
C/C(=N\O)c1ccco1	2	-6	.	-13	.	.	3	0	.	.
Cc1cc(Cl)c(S(=O)(=O)NC2CCCC2)cc1OCC(=O)NC1CCCCC1	0	53*	i	36	66*	i	47*	0	3	53*
CC(C)c1ccc(CN2CCN(C(=O)CSc3nnnn3C3CC3)CC2)cc1	6	63*	.	14	97*	.	107*	0	1	51*
COc1ccc(/C=C2\Sc3ccc(C(=O)N4CCN(Cc5ccccc5)CC4)cc3N(C)C2=O)cc1OC	0	71*	i	22	60*	i	106*	0	6	58*
C[n+]1ccccc1/C=C1\Sc2ccccc2N1CCO	2	1	i	-24	-9	i	.	.	.	.
COc1ccc(CN(C)C(=O)c2ccc(OCC(=O)Nc3cccc(C(F)(F)F)c3)c(OC)c2)cc1	.	64*	.	8	18*	.	85*	0	-2	48*
CC1CN(c2nc3ccccc3nc2SCC(=O)Nc2ccc(F)cc2)CC(C)O1 (stereo not given)	5	-2	i	-10	.	i	.	.	.	.
O=C(Nc1c(-c2ccccc2)nc2ncccn12)c1ccc(F)cc1	.	0	.	.	.	.	.	.	.	.
Cc1ccc(Cn2ncc3c(N4CCN(Cc5ccc(Cl)cc5)CC4)ncnc32)cc1	0	39*	i	-5	53*	i	69*	1	11	51*
COc1ccc([C@@H]2CC(=O)[C@@H]3CN(S(=O)(=O)c4ccc(Cl)cc4)[C@H](c4ccc(C)cc4)C[C@@H]3N2S(=O)(=O)c2ccccc2)cc1	.	24	.	3	2	.	.	.	.	.
COc1ccccc1NS(=O)(=O)c1cc(C(=O)NC2CCN(Cc3ccccc3)CC2)ccc1C	.	68*	.	.	90*	.	103*	1	6	45*
COc1ccc(CC(=O)Nc2cccc(S(=O)(=O)N3CCCC3)c2)cc1OC	-4	62*	.	46	85*	.	28*	-1	6	45*
SMILES	NR2E3 ag-1	NR2F2 inh	CHT inh	NR2E3 ag-2	GalR3 antag	CHT allo act	GalR3 conf	CNG parental	VP16 Luc counter	NR2F2 inh conf
COc1ccc(C(=O)Nc2ccc(S(=O)(=O)N3CCc4ccccc43)cc2)cc1	2	59*	i	15	30*	i	86*	-2	-17	42*
COCCOC(=O)N(C)C[C@@H]1OCCCC[C@H](C)Oc2ccc(NC(=O)Nc3ccccc3)cc2C(=O)N([C@@H](C)CO)C[C@H]1C	.	-4	.	.	.	.	.	.	.	.
CC1(c2nnnn2-c2ccc3ccccc3c2)CSCC(=O)N1C1CC1 (stereo not given)	.	-1	.	.	.	.	.	.	.	.
N/C(=N\OC(=O)c1cccc2ccccc12)c1ccccn1	0	-49	i	-131	-5	i	.	.	.	.
CC(Oc1ccc(Br)cc1)C(=O)Nc1ccncc1 (stereo not given)	-1	30	i	-1	-5	i	.	.	.	.
COc1ccccc1C(=O)NC1CCCCN(Cc2ccc(OC(F)(F)F)cc2)C1=O (stereo not given)	.	11	.	.	.	.	.	.	.	.
COc1ccc(CC(=O)Nc2cccc(S(=O)(=O)N3CCOCC3)c2)cc1OC	-4	47*	.	38	41*	.	18*	0	2	30
CC1(C)CC2CC(C)(CN2S(=O)(=O)c2ccc(C(=O)Nc3ccc(S(=O)(=O)N4CCOCC4)cc3)cc2)C1 (stereo not given)	2	53*	i	3	87*	i	118*	-3	6	64*
Cc1oc(-c2ccc(Cl)cc2)nc1CS(=O)CC(=O)NCCCN1CCN(Cc2ccccc2)CC1 (stereo not given)	2	62*	i	43	69*	i	110*	2.0*	8	65*
COc1ccc(-c2oc3ccc(N4CCOCC4)cc3c2C#CCO)cc1	1	71*	i	-7	57*	i	30*	-1	5	53*
Cc1ccc(NC(=O)CSc2ccc3c(c2)OCCO3)c(O)c1	3	39*	i	-4	33*	i	75*	-1	4	37

Screens as filed in PubChem.
